From ChEMBL document CHEMBL3421600, “Hupehenols A-E, selective 11β-hydroxysteroid dehydrogenase type 1 (11β-HSD1) inhibitors from Viburnum hupehense” (J Nat Prod, 2015)

Experiments:
[1] = target: 11-beta-hydroxysteroid dehydrogenase 1 (Homo sapiens, UniProt P28845); test: Inhibition of human 11beta-HSD1 overexpressed in microsomal fraction of HEK293 cells assessed as formation of [3H]-cortisol from [3H]-cortisone by scintillation proximity assay in presence of NADPH; format: cell-based
In short: (§1)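 Full-length human or murine 11β-HSD1 cDNA cloned into pcDNA3 and stably transfected into HEK-293 cells, selected with G418 (700 μg/mL). Microsomal fraction used as enzyme source. Microsomes incubated with NADPH, [3H]cortisone and compound. [3H]cortisol product captured by monoclonal antibody on protein A-coated SPA beads and read by scintillation proximity. IC50 reported.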

[2] = target: T1, 11-beta-hydroxysteroid dehydrogenase type 2 (Mus musculus, UniProt P51661); test: Inhibition of mouse 11beta-HSD2 overexpressed in microsomal fraction of HEK293 cells using [3H]-cortisol as substrate by scintillation proximity assay in presence of NAD+
T1 sequence (P51661 whole entry): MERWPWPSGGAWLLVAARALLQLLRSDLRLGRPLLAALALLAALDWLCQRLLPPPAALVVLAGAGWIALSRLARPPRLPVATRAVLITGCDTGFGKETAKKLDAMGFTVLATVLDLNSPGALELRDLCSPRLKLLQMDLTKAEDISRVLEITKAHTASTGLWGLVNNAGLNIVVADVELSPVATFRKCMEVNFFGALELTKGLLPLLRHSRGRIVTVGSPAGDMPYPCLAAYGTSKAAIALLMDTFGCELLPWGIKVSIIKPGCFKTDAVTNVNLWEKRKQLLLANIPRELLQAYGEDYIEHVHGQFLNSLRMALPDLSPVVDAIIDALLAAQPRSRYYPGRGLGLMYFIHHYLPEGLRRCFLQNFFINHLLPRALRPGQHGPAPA
In short: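 Enzyme was murine 11β-HSD2 full-length cDNA in pcDNA3, stably expressed in HEK-293 cells selected with G418 (700 μg/mL). Microsomes from these cells were incubated with [3H]cortisol, NAD+ and compound. Activity was read by scintillation proximity assay and IC50 reported.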

[3] = target: 11-beta-hydroxysteroid dehydrogenase 1 (Mus musculus, UniProt P50172); test: Inhibition of mouse 11beta-HSD1 overexpressed in microsomal fraction of HEK293 cells assessed as formation of [3H]-cortisol from [3H]-cortisone by scintillation proximity assay in presence of NADPH; format: cell-based; in short: as §1
[4] = target: T2, 11-beta-hydroxysteroid dehydrogenase type 2 (Homo sapiens, UniProt P80365); test: Inhibition of human 11beta-HSD2 overexpressed in microsomal fraction of HEK293 cells using [3H]-cortisol as substrate by scintillation proximity assay in presence of NAD+
T2 sequence (P80365 whole entry): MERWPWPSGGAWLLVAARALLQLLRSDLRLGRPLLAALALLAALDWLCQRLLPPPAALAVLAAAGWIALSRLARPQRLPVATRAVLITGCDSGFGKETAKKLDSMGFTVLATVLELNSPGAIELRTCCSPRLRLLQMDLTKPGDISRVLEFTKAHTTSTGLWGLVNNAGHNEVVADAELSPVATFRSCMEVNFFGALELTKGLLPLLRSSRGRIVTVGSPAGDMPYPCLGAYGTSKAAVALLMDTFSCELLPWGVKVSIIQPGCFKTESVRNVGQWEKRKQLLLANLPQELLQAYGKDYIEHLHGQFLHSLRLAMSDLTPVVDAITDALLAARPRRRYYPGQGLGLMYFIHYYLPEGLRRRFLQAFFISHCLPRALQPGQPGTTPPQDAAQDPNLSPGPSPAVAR

Sequence of 11-beta-hydroxysteroid dehydrogenase 1 (Mus musculus, UniProt P50172) (P50172 whole entry): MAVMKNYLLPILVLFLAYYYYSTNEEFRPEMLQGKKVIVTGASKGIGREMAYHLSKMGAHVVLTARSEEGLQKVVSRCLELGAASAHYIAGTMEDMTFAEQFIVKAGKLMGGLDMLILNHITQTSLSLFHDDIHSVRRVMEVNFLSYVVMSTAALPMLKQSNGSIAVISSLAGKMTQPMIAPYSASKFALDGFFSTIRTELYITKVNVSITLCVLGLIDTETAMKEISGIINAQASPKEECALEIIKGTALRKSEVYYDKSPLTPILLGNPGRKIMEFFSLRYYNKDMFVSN
Sequence of 11-beta-hydroxysteroid dehydrogenase 1 (Homo sapiens, UniProt P28845) (P28845 whole entry): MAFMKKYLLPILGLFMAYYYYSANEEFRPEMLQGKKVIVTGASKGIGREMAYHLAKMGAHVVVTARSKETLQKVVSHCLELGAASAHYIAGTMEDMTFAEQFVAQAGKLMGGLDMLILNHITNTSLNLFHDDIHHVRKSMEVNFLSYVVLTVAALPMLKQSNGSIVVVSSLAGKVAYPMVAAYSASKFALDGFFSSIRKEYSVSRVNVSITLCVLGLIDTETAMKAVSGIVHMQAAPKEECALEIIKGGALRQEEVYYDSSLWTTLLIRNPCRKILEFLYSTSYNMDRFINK

## CO[C@@H]1CC(=O)[C@]2(C)[C@@H]1[C@H](OC(C)=O)C[C@@H]1[C@@]3(C)CC[C@H](O)C(C)(C)[C@@H]3CC[C@]12C
[1]
  IC50: 0.0153 µM
[2]
  IC50: 155 µM
[3]
  IC50: 3.3 µM

## CC1(C)[C@@H](O)CC[C@]2(C)[C@H]3C[C@@H](O)[C@@H]4C=CC(=O)[C@@]4(C)[C@]3(C)CC[C@@H]12
[1]
  IC50: 0.395 µM
[2]
  IC50: > 1000 µM
[3]
  IC50: 2.9 µM
[4]
  IC50: 284 µM

## CC(=O)O[C@@H]1C[C@@H]2[C@@]3(C)CC[C@H](O)C(C)(C)[C@@H]3CC[C@@]2(C)[C@]2(C)C(=O)C=C[C@@H]12
[1]
  IC50: 0.0341 µM
[2]
  IC50: 217 µM
[3]
  IC50: 7.2 µM

## CC(=O)O[C@@H]1C[C@@H]2[C@@]3(C)CC[C@H](O)C(C)(C)[C@@H]3CC[C@@]2(C)[C@]2(C)C(=O)C[C@@H](O)[C@@H]12
[1]
  IC50: 0.0755 µM
[2]
  IC50: > 1000 µM
[3]
  IC50: 4.7 µM

## CO[C@@H]1CC(=O)[C@]2(C)[C@@H]1[C@H](O)C[C@@H]1[C@@]3(C)CC[C@H](O)C(C)(C)[C@@H]3CC[C@]12C
[1]
  IC50: 0.194 µM
[2]
  IC50: 292 µM
[3]
  IC50: 2.8 µM
